Results as given in ChEMBL document CHEMBL2331325, “Antioxidant lignans and chromone glycosides from Eurya japonica” (J Nat Prod, 2013).

Legend:
[1] = system: Radical scavenging activity; assay: Antioxidant activity assessed as DPPH radical scavenging activity […]; type: functional
Summary of the method: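 Shaken in the dark at room temperature for 30 min, then absorbance read at 517 nm. Negative control without compound. ED50 taken as the concentration scavenging 50% of DPPH radicals.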

[2] = Cytotoxicity against mouse RAW264.7 cells assessed as cell viability at 20 ug/ml after 24 hrs by MTT assay; type: cell-based; details: read-out: Activity
Summary of the method: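 Viability of RAW 264.7 cells measured by MTT after 24 h co-treatment with LPS (1000 ng/mL) and compound at 20 μg/mL. Compounds dissolved in DMSO and diluted in sterile PBS.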

[3] = system: RAW264.7; assay: Inhibition of LPS-induced NO production in mouse RAW264.7 cells after 24 hrs at 20 ug/ml; type: functional; set-up: scale not given: the % may be the effect or the level left
[4] = system: RAW264.7; assay: Inhibition of LPS-induced NO production in mouse RAW264.7 cells after 24 hrs; type: functional, cell-based; details: RAW264.7, 24 h

Structure (SMILES)	ED50 [1]	viability at 24 h, 20 ug/ml [2]	Activity [3]	IC50 [4]
O=C1c2c(O)cc(O)cc2O[C@@H](c2ccc(O)c(O)c2)[C@@H]1O[C@@H]1O[C@H](CO)[C@@H](O)[C@H](O)[C@H]1O	36.2 µM	105%	35.78%	–
COc1cc(CCO)cc(OC)c1O[C@@H]1O[C@H](CO)[C@@H](O)[C@H](O)[C@H]1O	> 100 µM	–	–	–
COc1cc(CO)cc(OC)c1O[C@@H]1O[C@H](CO)[C@@H](O)[C@H](O)[C@H]1O	> 100 µM	–	–	–
COc1cc(O[C@@H]2O[C@H](CO)[C@@H](O)[C@H](O)[C@H]2O)cc(O)c1OC	> 100 µM	–	–	–
COc1cc2c(c(OC)c1O)[C@H]1c3c(cc(OC)c(O)c3OC)OC[C@@H](C2)[C@H]1CO[C@@H]1O[C@H](CO)[C@@H](O)[C@H](O)[C@H]1O	24.7 µM	110%	40.37%	–
O=C(/C=C/c1ccc(O)cc1)OC[C@H]1O[C@@H](OCCc2ccc(O)c(O)c2)[C@H](O)[C@@H](O)[C@@H]1O	33 µM	–	–	–
O=C1c2c(O)cc(O)cc2OC(c2ccc(O)c(O)c2)C1O[C@@H]1OC[C@@H](O)[C@H](O)[C@H]1O (single isomer, unassigned)	25.2 µM	107%	37.84%	–
COc1cc([C@H]2c3cc(O)c(OC)cc3C[C@@H](CO)[C@@H]2CO[C@@H]2O[C@@H](C)[C@H](O)[C@@H](O)[C@H]2O)ccc1O [AVICULIN]	44.8 µM	112%	39.68%	–
O=C1c2c(O)cc(O)cc2O[C@H](c2ccc(O)c(O)c2)[C@H]1O[C@@H]1O[C@H](CO)[C@@H](O)[C@H](O)[C@H]1O	33.5 µM	101%	35.55%	–
COc1cc([C@H]2c3c(cc(OC)c(O)c3OC)C[C@@H](CO[C@@H]3O[C@H](CO)[C@@H](O)[C@H](O)[C@H]3O)[C@@H]2CO)cc(OC)c1O	37.6 µM	101%	39.22%	–
C=C(C)[C@@H]1CC[C@]2(C(=O)O)CC[C@]3(C)[C@H](CC[C@@H]4[C@@]5(C)CC[C@H](O)C(C)(C)[C@@H]5CC[C@]43C)[C@@H]12 [BETULINIC ACID]	> 100 µM	60.3%	56.19%	–
COc1cc2c(c(OC)c1O)[C@@H]1c3c(cc(OC)c(O)c3OC)OC[C@H](C2)[C@@H]1CO[C@@H]1O[C@H](CO)[C@@H](O)[C@H](O)[C@H]1O	23.4 µM	106%	38.99%	–
O=C1c2c(O)cc(O)cc2O[C@H](c2ccc(O)c(O)c2)[C@@H]1O[C@@H]1OC[C@@H](O)[C@H](O)[C@H]1O	26.6 µM	108%	35.32%	–
O=C1C=CC(O)(CCO[C@@H]2O[C@H](COC(=O)/C=C/c3ccc(O)cc3)[C@@H](O)[C@H](O)[C@H]2O)C=C1	> 100 µM	–	–	–
O=c1c(O[C@@H]2OC[C@@H](O)[C@H](O)[C@H]2O)coc2cc(O)cc(O)c12	> 100 µM	102%	36.24%	–
COc1cc([C@@H]2c3c(cc(OC)c(O)c3OC)C[C@H](CO)[C@H]2CO[C@@H]2O[C@H](CO)[C@@H](O)[C@H](O)[C@H]2O)cc(OC)c1O	26.6 µM	104%	38.76%	–
O=C1O[C@H]2[C@H](O)[C@@H](O)[C@H](CO)O[C@@H]2c2c1cc(O)c(O)c2O	> 100 µM	–	–	–
O=C1c2c(O)cc(O)cc2O[C@H](c2ccc(O)c(O)c2)[C@H]1O[C@@H]1OC[C@@H](O)[C@H](O)[C@H]1O	30.4 µM	105%	33.26%	–
O=c1c(O[C@@H]2O[C@H](CO)[C@@H](O)[C@H](O)[C@H]2O)coc2cc(O)cc(O)c12	> 100 µM	105%	53.79%	–
Cc1c(C)c2c(c(C)c1O)CC[C@@](C)(CCC[C@H](C)CCC[C@H](C)CCCC(C)C)O2	27.2 µM	–	–	–
COc1cc(CCCO)cc(OC)c1O[C@@H]1O[C@H](CO)[C@@H](O)[C@H](O)[C@H]1O	> 100 µM	–	–	–
COc1ccc(O[C@@H]2O[C@H](CO)[C@@H](O)[C@H](O)[C@H]2O)cc1OC	> 100 µM	–	–	–
CC[C@H](CC[C@@H](C)[C@H]1CC[C@H]2[C@@H]3CC=C4C[C@@H](O[C@@H]5O[C@H](CO)[C@@H](O)[C@H](O)[C@H]5O)CC[C@]4(C)[C@H]3CC[C@]12C)C(C)C	> 100 µM	–	–	–
O=c1c(O[C@@H]2OC[C@H](O)[C@H](O)[C@H]2O)coc2cc(O)cc(O)c12	133 µM	106%	38.07%	–
O=c1c(O)c(-c2ccc(O)c(O)c2)oc2cc(O)cc(O)c12 [QUERCETIN]	–	–	–	1.3 µM
O=C1c2c(O)cc(O)cc2O[C@@H](c2ccc(O)c(O)c2)[C@H]1O[C@@H]1OC[C@@H](O)[C@H](O)[C@H]1O	26.5 µM	102%	36.7%	–
COc1cc(O[C@@H]2O[C@H](CO)[C@@H](O)[C@H](O)[C@H]2O)cc(OC)c1OC	> 100 µM	–	–	–
